Data from ChEMBL document CHEMBL3259611, “Suppression of inflammatory responses by handelin, a guaianolide dimer from Chrysanthemum boreale, via downregulation of NF-κB signaling and pro-inflammatory cytokine production” (J Nat Prod, 2014).
Active and inactive are the calls of the source. The rule behind the calls is not given here.

Experiments:
RAW264.7 [1] = test: Antiinflammatory activity in mouse RAW264.7 cells assessed as inhibition of LPS-induced COX2 mRNA expression at 10 uM after 5 hrs by RT-PCR analysis relative to control; assay type: functional
How it was run: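 RAW 264.7 cells exposed to 1 μg/mL LPS with or without compound for 5 h. Total RNA was analysed by RT-PCR: 25−30 cycles with annealing at 55 °C. Products were separated on 2% agarose gel with SYBR-Safe staining. Experiments in triplicate.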

[2] = target: T1, Nuclear factor NF-kappa-B p105 subunit (Mus musculus) (UniProt P25799); test: Inhibition of LPS-induced NF-kappaB p50 binding to DNA in mouse RAW264.7 cells at 10 to 40 uM after 1.5 hrs by spectrophotometry in presence of mutant oligonucleotide; assay type: cell-based
T1 sequence (whole entry): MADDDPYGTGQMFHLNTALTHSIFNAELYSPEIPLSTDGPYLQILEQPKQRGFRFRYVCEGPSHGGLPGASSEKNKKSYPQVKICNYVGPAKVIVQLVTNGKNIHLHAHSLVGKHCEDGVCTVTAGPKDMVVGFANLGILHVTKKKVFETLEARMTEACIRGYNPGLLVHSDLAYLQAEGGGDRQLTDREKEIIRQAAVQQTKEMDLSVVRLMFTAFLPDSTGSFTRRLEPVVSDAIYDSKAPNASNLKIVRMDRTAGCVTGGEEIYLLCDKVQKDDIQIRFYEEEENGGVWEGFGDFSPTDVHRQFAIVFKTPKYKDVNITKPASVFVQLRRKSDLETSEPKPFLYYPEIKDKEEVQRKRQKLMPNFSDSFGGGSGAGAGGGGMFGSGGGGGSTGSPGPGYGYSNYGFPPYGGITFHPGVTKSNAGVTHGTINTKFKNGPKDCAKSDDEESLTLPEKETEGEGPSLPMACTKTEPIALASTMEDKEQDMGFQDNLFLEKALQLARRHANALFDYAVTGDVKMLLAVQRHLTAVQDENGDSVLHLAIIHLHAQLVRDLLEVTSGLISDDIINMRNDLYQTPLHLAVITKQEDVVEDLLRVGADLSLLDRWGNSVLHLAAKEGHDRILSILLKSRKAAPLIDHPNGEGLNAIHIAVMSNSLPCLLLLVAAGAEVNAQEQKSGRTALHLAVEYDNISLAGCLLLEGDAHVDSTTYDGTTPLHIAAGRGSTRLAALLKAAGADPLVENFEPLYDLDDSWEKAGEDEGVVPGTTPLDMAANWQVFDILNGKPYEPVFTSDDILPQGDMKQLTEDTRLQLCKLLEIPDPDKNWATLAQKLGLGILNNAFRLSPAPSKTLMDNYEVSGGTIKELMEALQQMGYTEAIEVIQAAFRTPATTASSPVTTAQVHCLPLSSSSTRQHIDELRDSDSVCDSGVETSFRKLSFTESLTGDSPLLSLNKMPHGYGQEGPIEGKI

RAW264.7 [3] = test: Antiinflammatory activity in mouse RAW264.7 cells assessed as inhibition LPS-induced TNF-alpha protein expression at 10 uM after 4 hrs by Western blotting analysis relative to control; assay type: functional
JNK1/JNK2 (Mus musculus) = JNK1/JNK2 (Mus musculus) (UniProt Q91Y86+Q9WTU6); test: Inhibition LPS-induced JNK1/2 phosphorylation at Thr183/[…] in mouse RAW264.7 cells at 20 uM administered 30 mins prior to LPS challenge measured after 30 mins by Western blotting analysis; assay type: cell-based
How it was run: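 RAW 264.7 cells pretreated with compound for 30 min, then stimulated with LPS for 30 min. Protein extracts were Western blotted for phosphorylated ERK and JNK (SDS-PAGE, PVDF, ECL detection).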

Rattus norvegicus = test: Antiinflammatory activity in po dosed rat paw edema model assessed as inhibition of carrageenan-induced serum IL-1beta production administered 30 mins prior to carrageenan challenge measured after 6 hrs by ELISA relative to vehicle-treated control

JNK1/JNK2 (Mus musculus), sequence (Q91Y86 whole entry, looked up): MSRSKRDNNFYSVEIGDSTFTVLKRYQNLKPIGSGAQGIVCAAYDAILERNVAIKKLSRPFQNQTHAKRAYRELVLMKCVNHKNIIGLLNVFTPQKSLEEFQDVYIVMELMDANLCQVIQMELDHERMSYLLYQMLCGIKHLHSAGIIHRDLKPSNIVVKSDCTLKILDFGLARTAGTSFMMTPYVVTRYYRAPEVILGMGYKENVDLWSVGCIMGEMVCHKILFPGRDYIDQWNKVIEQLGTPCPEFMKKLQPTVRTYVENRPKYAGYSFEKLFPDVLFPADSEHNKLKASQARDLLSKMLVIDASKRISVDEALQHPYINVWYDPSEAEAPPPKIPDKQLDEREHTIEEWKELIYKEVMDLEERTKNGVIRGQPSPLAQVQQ
JNK1/JNK2 (Mus musculus), sequence (Q9WTU6 whole entry, looked up): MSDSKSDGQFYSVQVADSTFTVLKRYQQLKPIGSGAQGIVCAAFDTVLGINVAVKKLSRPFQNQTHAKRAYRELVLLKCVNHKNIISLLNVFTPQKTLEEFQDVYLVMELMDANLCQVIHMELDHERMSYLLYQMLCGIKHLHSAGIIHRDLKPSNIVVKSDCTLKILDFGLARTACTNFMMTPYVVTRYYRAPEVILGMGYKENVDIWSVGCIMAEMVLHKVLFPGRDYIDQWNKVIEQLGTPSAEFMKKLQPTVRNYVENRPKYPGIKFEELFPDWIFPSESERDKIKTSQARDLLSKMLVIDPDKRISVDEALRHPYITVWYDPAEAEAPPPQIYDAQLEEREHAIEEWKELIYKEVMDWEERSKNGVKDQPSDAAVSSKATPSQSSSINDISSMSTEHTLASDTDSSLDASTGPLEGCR

C=C1C(=O)O[C@@H]2[C@@H]3[C@@]4(C=C[C@@]3(C)[C@]3(C4)C(=O)O[C@@H]4[C@H]5C(C)=CC[C@H]5[C@](C)(O)C[C@H](OC(C)=O)[C@H]43)[C@](C)(O)CC[C@@H]12
fold change (FC) (RAW264.7 [1]): 0.63
inhibition [2]: Active
fold change (FC) (RAW264.7 [3]): 0.9
fold change (FC) (JNK1/JNK2 (Mus musculus)): 0.54
inhibition (Rattus norvegicus): Dose-dependent effect
